GPR7 antag: human neuropeptides B/W receptor 1 antagonism. P48145. GPR7-expressing cells, fluorescence antagonist assay. inhibition, % at 4.4 µM. 290,000 compounds, 1.1% hits; in the data active = inhibition above about 16%, passing the limit was not always enough;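 note: cells stimulated with the agonist NPW; 0% = agonist with vehicle and 100% = vehicle without agonist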
Target sequence (P48145 whole entry, looked up): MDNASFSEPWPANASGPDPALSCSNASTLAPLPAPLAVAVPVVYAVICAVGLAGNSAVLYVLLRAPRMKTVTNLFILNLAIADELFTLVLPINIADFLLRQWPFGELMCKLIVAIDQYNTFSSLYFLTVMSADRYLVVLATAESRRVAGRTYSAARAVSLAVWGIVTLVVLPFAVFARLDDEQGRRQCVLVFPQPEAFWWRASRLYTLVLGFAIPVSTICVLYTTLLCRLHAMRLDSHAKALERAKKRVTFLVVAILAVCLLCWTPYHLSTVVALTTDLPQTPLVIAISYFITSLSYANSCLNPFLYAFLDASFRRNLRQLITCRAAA
EBV gp42 block: EBV gp42 inhibition. 220,000 compounds, 0.42% hits. Fluorescence polarization binding assay, mP read-out. Q1HVG2. inhibition, % (tested at 21.74 µM); in the data active = inhibition above about 50%
ZTA DNA inh: ZTA (EBV) inhibition in EBNA-1 counter-screen; ZTA-DNA binding, fluorescence polarization; inhibition, % at 11 µM; 320,000 compounds, 0.15% hits; in the data active = inhibition above about 33%
core dimer inh: blocks dimerization of HCV core protein. TR-FRET GST/Flag-core106 dimerization, 1536-well. inhibition, % at 5 µM. 300,000 compounds, 0.33% hits;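 active = inhibition above the mean of all tested compounds plus 3 SD, set per screening campaign, cut at about 45% in these data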
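System: GST/Flag-tagged HCV core106 proteins. Incubation: compound-protein-antibody incubation 4 h at 22.5 °C. Technique: HTRF with 340 nm excitation, 617/671 nm emission. Medium: KF-containing HEPES buffer, pH 7.45, DTT, CHAPS, BSA. Read-out: inhibition (%) from 671 over 617 nm ratio. Also added: Eu(K)-anti-GST 90 ng/mL plus XL665-anti-Flag 1 µg/mL.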
EBNA-1 inhibitor: blocks EBNA-1 binding to DNA; EBNA-1 DNA binding, fluorescence polarization; inhibition, % at 14.8 µM; 300,000 compounds, 0.34% hits; in the data active = inhibition above about 28%
HCV NS3 hel inh: inhibitors of Hepatitis C virus NS3 helicase | NS3 helicase DNA unwinding, Cy5 molecular beacon fluorescence | inhibition, % at 10.9 µM | 290,000 compounds, 0.56% hits | AID 1800;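 active = inhibition above the mean of all tested compounds plus 3 SD, set per campaign, cut at about 35% in these data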;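 note: 0% = DMSO wells and 100% = thioflavine S control wells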
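Material: hepatitis C virus NS3 helicase domain fragment enzyme; measured by: Cy5 fluorescence, 0 and 60 min reads; control set: DMSO and thioflavine S; incubation: 60 min unwinding reaction at 25 °C after ATP addition; read-out basis: % inhibition from 60/0 min fluorescence ratio, DMSO 0%, thioflavine S 100%; repeats: singlicate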
GPR7 antag cf: confirmation of human GPR7 antagonists. shares compounds with GPR7 antag. GPR7-expressing cells, calcium fluorescence antagonist mode. inhibition, % at 4.4 µM. 2,400 compounds, 52% hits; in the data active = inhibition above about 24%;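 note: stimulated with the GPR7 agonist NPW; 0% = agonist plus vehicle and 100% = vehicle alone without agonist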
MCHR1 antag: antagonizes human MCHR1, a GPR7 antagonist counter-screen; inhibition, % at 4.4 µM; shares compounds with GPR7 antag; MCHR1-expressing cells, fluorescence antagonist assay; 2,400 compounds, 62% hits; in the data active = inhibition above about 22%;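 note: 0% = vehicle with agonist and 100% = vehicle without agonist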
Starred values were filed as active, the others as inactive. Sampled rows, rich in hits. Any-hit rate of the full collection: about 2.3%.

What do the screens show for `CCOC(=O)c1cnc(-c2ccccc2)nc1Oc1cccc(Cl)c1`?
GPR7 antag: -3; EBV gp42 block: -11; ZTA DNA inh: 4; core dimer inh: -7; EBNA-1 inhibitor: -11; HCV NS3 hel inh: 0

What do the screens show for `CCC(C)(C(=O)NC1CCCC1)N(Cc1cccs1)C(=O)c1ccc2c(c1)OCO2` (centres undefined)?
GPR7 antag: 29*; EBV gp42 block: 3; ZTA DNA inh: 4; core dimer inh: -6; EBNA-1 inhibitor: -1; HCV NS3 hel inh: 17; GPR7 antag cf: 29*; MCHR1 antag: 25*

How did CN(C)c1ccc(CN(C(=O)/C=C/c2ccco2)C2CCS(=O)(=O)C2)cc1 (centres undefined) do in these assays?
GPR7 antag: 2; EBV gp42 block: -11; ZTA DNA inh: 0; core dimer inh: -2; EBNA-1 inhibitor: -9; HCV NS3 hel inh: 0

What do the screens show for `Cc1cc(Cl)ccc1OCC(=O)N1CCN(c2ncccn2)CC1`?
GPR7 antag: 24*; EBV gp42 block: -23; ZTA DNA inh: 7; core dimer inh: 1; EBNA-1 inhibitor: 9; HCV NS3 hel inh: -11; GPR7 antag cf: -6; MCHR1 antag: 3

Results for Cc1ccc2c(c1)N(CC(=O)Nc1ccccc1F)C(=O)CO2 ?
GPR7 antag: -7; ZTA DNA inh: 7; core dimer inh: 1; EBNA-1 inhibitor: 3; HCV NS3 hel inh: -10

Results for CC(C)OC(=O)CSc1nnc(CNc2ccc(Cl)cc2)n1Cc1ccccc1 ?
GPR7 antag: 26*; EBV gp42 block: -10; ZTA DNA inh: -11; core dimer inh: 11; EBNA-1 inhibitor: 4; HCV NS3 hel inh: 6; GPR7 antag cf: 24*; MCHR1 antag: 51*

Results for CCCCn1c(N)c(N(Cc2ccccc2OC)C(=O)COc2ccccc2C#N)c(=O)[nH]c1=O ?
GPR7 antag: 27*; EBV gp42 block: -11; ZTA DNA inh: -6; core dimer inh: -2; EBNA-1 inhibitor: 3; HCV NS3 hel inh: 18; GPR7 antag cf: 2; MCHR1 antag: 3

How did CCC(=O)N/C(=N/c1nc(C)cc(C)n1)Nc1ccccc1 do in these assays?
GPR7 antag: 19; EBV gp42 block: -18; ZTA DNA inh: -13; core dimer inh: -2; EBNA-1 inhibitor: -3; HCV NS3 hel inh: 28

How did Cc1cc([N+](=O)[O-])cc(C)c1OCC(=O)N/N=C/c1ccc(OC(=O)c2ccccc2)cc1 do in these assays?
EBV gp42 block: -16; ZTA DNA inh: 22; core dimer inh: 30; EBNA-1 inhibitor: 1; HCV NS3 hel inh: 1; MCHR1 antag: 9

What do the screens show for `CN(C)CCCNc1nc2sc3c(c2c(=O)n1CCc1ccccc1)CCCCC3`?
GPR7 antag: 29*; EBV gp42 block: -6; ZTA DNA inh: -14; core dimer inh: -14; EBNA-1 inhibitor: 0; HCV NS3 hel inh: -50; GPR7 antag cf: 51*; MCHR1 antag: 65*

What do the screens show for `CCC(=O)N1CCc2cc(Br)cc(S(=O)(=O)N(C)c3ccc(OC)cc3)c21`?
GPR7 antag: 38*; ZTA DNA inh: 1; core dimer inh: 11; EBNA-1 inhibitor: -5; HCV NS3 hel inh: -14; GPR7 antag cf: 24; MCHR1 antag: 54*

How did COc1cc(OC)c(CN2CCc3c([nH]c4ccccc34)C2)cc1Br do in these assays?
GPR7 antag: 29*; ZTA DNA inh: 12; core dimer inh: -13; EBNA-1 inhibitor: -7; HCV NS3 hel inh: -44; GPR7 antag cf: 21; MCHR1 antag: 5

What do the screens show for `CCC(CC)NC(=O)COC(=O)CCC(=O)c1ccc(Cl)cc1`?
GPR7 antag: -9; EBV gp42 block: 4; ZTA DNA inh: -12; core dimer inh: 3; EBNA-1 inhibitor: 1; HCV NS3 hel inh: 6

How did Cc1cc(C)c(OCC(=O)Nc2ccccc2N2CCOCC2)c(C)c1 do in these assays?
GPR7 antag: 26*; EBV gp42 block: -11; ZTA DNA inh: -8; core dimer inh: 4; EBNA-1 inhibitor: -10; HCV NS3 hel inh: -13; GPR7 antag cf: 59*; MCHR1 antag: 70*

What do the screens show for `O=C(O)CN1CCN(Cc2cccc(Cl)c2)C1=O`?
GPR7 antag: 2; ZTA DNA inh: 0; core dimer inh: 1; EBNA-1 inhibitor: 4; HCV NS3 hel inh: 1

Compound activity deposited in PubChem BioAssay by several laboratories.
